ChEMBL document CHEMBL1132213, “Tyrosine kinase inhibitors. 15. 4-(Phenylamino)quinazoline and 4-(phenylamino)pyrido[d]pyrimidine acrylamides as irreversible inhibitors of the ATP binding site of the epidermal growth factor receptor” (J Med Chem, 1999)
“And” between values parts separate entries of the source, which are not always exact repeats. Equal values may be shown once. Blank lines part the entries; values can stand above or below the compound they belong to.

Experiments:
[1] = tested on: NCI-H125; assay: Difference in days for treated (T) and control (C) tumors to reach 750 mg at 250 mg/kg peroral dose; assay type: functional; conditions: route oral
Procedure, shortened: (§1)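 Nude (NCr nu/nu) mice of 18–22 g were randomized and implanted sc in the right axilla with serially passaged A431 or H125 tumor fragments on day 0. Dosing by average cage weight (6 mice/group) ip or po began at 100–150 mg tumor mass. The ip vehicle was 6% dimethylacetamide/94% 50 mM sodium lactate pH 4.0 suspension; later suspensions used 0.5% methylcellulose. T/C = median treated/control tumor mass ×100% on the last therapy day. T−C = days for tumors to reach 750 mg.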

[2] = tested on: A-431; assay: In vivo activity against A431 cell tumor xenograft in nude mice at 75 ip mg/kg dose; assay type: functional; procedure, shortened: as §1
[3] = tested on: NCI-H125; assay: Difference in days for treated (T) and control (C) H125 cell tumors to reach 750 mg at 50 mg/kg ip dose; assay type: functional; conditions: route intraperitoneal; procedure, shortened: as §1
[4] = tested on: NCI-H125; assay: In vivo activity against H125 xenograft in nude mice, ratio of treated/control median tumor mass at 50 mg/kg ip dose; assay type: functional; conditions: route intraperitoneal; procedure, shortened: as §1
[5] = tested on: NCI-H125; assay: In vivo activity against H125 xenograft in nude mice, weight change at 50 mg/kg ip dose; assay type: functional; conditions: route intraperitoneal; procedure, shortened: as §1
[6] = tested on: NCI-H125; assay: In vivo activity against H125 xenograft in nude mice, ratio of treated/control median tumor mass at 250 mg/kg peroral dose; assay type: functional; conditions: route oral; procedure, shortened: as §1
[7] = tested on: A-431; assay: Difference in days for treated (T) and control (C) A431 cell tumors to reach 750 mg at 260 mg/kg peroral dose; assay type: functional; conditions: route oral; procedure, shortened: as §1
[8] = molecular target: T1, Receptor tyrosine-protein kinase erbB-2 (Homo sapiens, UniProt P04626); assay: Inhibition of heregulin-stimulated autophosphorylation of ERBB2 receptor kinase in MDA-MB-453 cells.; assay type: cell-based
Procedure, shortened: (§2)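 MDA-MB-453 cells in αMEM/F12 with 10% FBS were grown to 90% confluency and held serum-free for 18 h. Cells were treated 1 h with varied inhibitor concentrations, then stimulated 5 min with heregulin (10 ng/mL) and lysed in boiling Laemmli buffer. Read-out was SDS-PAGE and antiphosphotyrosine Western blot with [125I]protein A detection and laser densitometry. IC50 is the average of two experiments.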

[9] = tested on: NCI-H125; assay: In vivo activity against H125 xenograft in nude mice, weight change at 250 mg/kg peroral dose; assay type: functional; conditions: route oral; procedure, shortened: as §1
[10] = tested on: A-431; assay: In vivo activity against A431 xenograft in nude mice, ratio of treated/control median tumor mass at 260 mg/kg peroral dose; conditions: route oral
[11] = tested on: Mus musculus; assay: In vivo activity against tumor xenograft in nude mice, weight change at 75 mg/kg ip dose; assay type: functional; conditions: route intraperitoneal; procedure, shortened: as §1
[12] = tested on: A-431; assay: Difference in days for treated (T) and control (C) A431 cell tumors to reach 750 mg at 75 mg/kg ip dose; assay type: functional; conditions: route intraperitoneal; procedure, shortened: as §1
[13] = tested on: A-431; assay: In vivo activity against A431 xenograft in nude mice, weight change at 260 mg/kg peroral dose; conditions: route oral
[14] = tested on: Mus musculus; assay: Difference in days for treated (T) and control (C) tumors to reach 750 mg at 200 mg/kg ip dose; assay type: functional; conditions: route intraperitoneal; procedure, shortened: as §1
[15] = molecular target: T2, Epidermal growth factor receptor (Homo sapiens, UniProt P00533)
[16] = tested on: A-431; assay: In vivo activity against A431 xenograft in nude mice, ratio of treated/control median tumor mass at 200 mg/kg peroral dose; assay type: functional; conditions: route oral; procedure, shortened: as §1
[17] = molecular target: T2, Epidermal growth factor receptor; remark: listed apart in the source
[18] = tested on: A-431; assay: (§3) In vivo activity against A431 xenograft in nude mice, weight change at 200 mg/kg peroral dose; assay type: functional; conditions: route oral; procedure, shortened: as §1
[19] = tested on: NCI-H125; assay: (§4) In vivo activity against H125 xenograft in nude mice, weight change at 200 mg/kg peroral dose; assay type: functional; conditions: route oral; procedure, shortened: as §1
[20] = tested on: NCI-H125; assay: In vivo activity against H125 xenograft in nude mice, ratio of treated/control median tumor mass at 200 mg/kg peroral dose; assay type: functional; conditions: route oral; procedure, shortened: as §1
[21] = tested on: A-431; assay: In vivo activity against A431 xenograft in nude mice, ratio of treated/control median tumor mass at 47 mg/kg ip dose; assay type: functional; conditions: route intraperitoneal; procedure, shortened: as §1
[22] = tested on: A-431; assay: In vivo activity against A431 xenograft in nude mice, weight change at 47 mg/kg ip dose; assay type: functional; conditions: route intraperitoneal; procedure, shortened: as §1
[23] = tested on: A-431; assay: Difference in days for treated (T) and control (C) A431 cell tumors to reach 750 mg at 47 mg/kg ip dose; assay type: functional; conditions: route intraperitoneal; procedure, shortened: as §1
[24] = tested on: A-431; assay: In vivo activity against A431 xenograft in nude mice, ratio of treated/control median tumor mass at 150 mg/kg peroral dose; assay type: functional; conditions: route oral; procedure, shortened: as §1
[25] = tested on: A-431; assay: In vivo activity against A431 xenograft in nude mice, weight change at 1150 mg/kg peroral dose; assay type: functional; conditions: dose 150 mg/kg; route oral; in the assay text read “150 mg/kg” for “1150 mg/kg”; procedure, shortened: as §1
[26] = tested on: NCI-H125; assay: In vivo activity against H125 xenograft in nude mice, ratio of treated/control median tumor mass at 50 mg/kg peroral dose; assay type: functional; conditions: route oral; procedure, shortened: as §1
[27] = molecular target: T1, Receptor tyrosine-protein kinase erbB-2; assay: Inhibition of heregulin-stimulated autophosphorylation of erbB2 in MDA-MB-453 cells.; assay type: cell-based; procedure, shortened: as §2
[28] = tested on: NCI-H125; assay: In vivo activity against H125 xenograft in nude mice, weight change at 9.6 mg/kg ip dose; assay type: functional; conditions: route intraperitoneal
Procedure, shortened: (§5)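 NCr nu/nu mice (18–22 g, 6/dose group) implanted sc in the right axilla with serially passaged H125 NSCLC fragments on day 0. Dosing ip by average cage weight as a fine suspension in 6% dimethylacetamide/94% 50 mM sodium lactate pH 4.0, started at tumor mass 100–150 mg. Read-outs were body weight change and treated-minus-control days to reach 750 mg.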

[29] = tested on: NCI-H125; assay: In vivo activity against H125 xenograft in nude mice, ratio of treated/control median tumor mass at 9.6 mg/kg peroral dose; assay type: functional; conditions: route intraperitoneal, in the assay text read “intraperitoneal” for “peroral”
[30] = tested on: A-431; assay: In vivo activity against A431 xenograft in nude mice, weight change at 12 mg/kg ip dose; assay type: functional; conditions: route intraperitoneal; procedure, shortened: as §1
[31] = tested on: A-431; assay: In vivo activity against A431 xenograft in nude mice, ratio of treated/control median tumor mass at 212 mg/kg peroral dose; assay type: functional; conditions: dose 12 mg/kg; route intraperitoneal; in the assay text read “12 mg/kg intraperitoneal dose” for “212 mg/kg peroral dose”; procedure, shortened: as §1
[32] = tested on: NCI-H125; assay: Difference in days for treated (T) and control (C) H125 cell tumors to reach 750 mg at 9.6 mg/kg ip dose; assay type: functional; conditions: route intraperitoneal; procedure, shortened: as §5
[33] = tested on: NCI-H125; assay: as §4; assay type: functional, organism-based; design: dose 200 mg/kg; procedure, shortened: as §1
[34] = tested on: A-431; assay: Difference in days for treated (T) and control (C) A431 cell tumors to reach 750 mg at 12 mg/kg ip dose; assay type: functional; conditions: route intraperitoneal; procedure, shortened: as §1
[35] = tested on: A-431; assay: as §3; assay type: functional, organism-based; design: dose 200 mg/kg; procedure, shortened: as §1
[36] = tested on: Mus musculus; assay: Difference in days for treated (T) and control (C) tumors to reach 750 mg at 200 mg/kg peroral dose; assay type: functional; conditions: route oral; procedure, shortened: as §1
[37] = tested on: A-431; assay: Difference in days for treated (T) and control (C) A431 cell tumors to reach 750 mg at 40 mg/kg peroral dose; assay type: functional; conditions: route oral; procedure, shortened: as §1
[38] = tested on: A-431; assay: In vivo activity against A431 xenograft in nude mice, ratio of treated/control median tumor mass at 40 mg/kg peroral dose; assay type: functional; conditions: route oral; procedure, shortened: as §1
[39] = tested on: A-431; assay: In vivo activity against A431 xenograft in nude mice, weight change at 40 mg/kg peroral dose; assay type: functional; conditions: route oral; procedure, shortened: as §1

T1 sequence (P04626 whole entry): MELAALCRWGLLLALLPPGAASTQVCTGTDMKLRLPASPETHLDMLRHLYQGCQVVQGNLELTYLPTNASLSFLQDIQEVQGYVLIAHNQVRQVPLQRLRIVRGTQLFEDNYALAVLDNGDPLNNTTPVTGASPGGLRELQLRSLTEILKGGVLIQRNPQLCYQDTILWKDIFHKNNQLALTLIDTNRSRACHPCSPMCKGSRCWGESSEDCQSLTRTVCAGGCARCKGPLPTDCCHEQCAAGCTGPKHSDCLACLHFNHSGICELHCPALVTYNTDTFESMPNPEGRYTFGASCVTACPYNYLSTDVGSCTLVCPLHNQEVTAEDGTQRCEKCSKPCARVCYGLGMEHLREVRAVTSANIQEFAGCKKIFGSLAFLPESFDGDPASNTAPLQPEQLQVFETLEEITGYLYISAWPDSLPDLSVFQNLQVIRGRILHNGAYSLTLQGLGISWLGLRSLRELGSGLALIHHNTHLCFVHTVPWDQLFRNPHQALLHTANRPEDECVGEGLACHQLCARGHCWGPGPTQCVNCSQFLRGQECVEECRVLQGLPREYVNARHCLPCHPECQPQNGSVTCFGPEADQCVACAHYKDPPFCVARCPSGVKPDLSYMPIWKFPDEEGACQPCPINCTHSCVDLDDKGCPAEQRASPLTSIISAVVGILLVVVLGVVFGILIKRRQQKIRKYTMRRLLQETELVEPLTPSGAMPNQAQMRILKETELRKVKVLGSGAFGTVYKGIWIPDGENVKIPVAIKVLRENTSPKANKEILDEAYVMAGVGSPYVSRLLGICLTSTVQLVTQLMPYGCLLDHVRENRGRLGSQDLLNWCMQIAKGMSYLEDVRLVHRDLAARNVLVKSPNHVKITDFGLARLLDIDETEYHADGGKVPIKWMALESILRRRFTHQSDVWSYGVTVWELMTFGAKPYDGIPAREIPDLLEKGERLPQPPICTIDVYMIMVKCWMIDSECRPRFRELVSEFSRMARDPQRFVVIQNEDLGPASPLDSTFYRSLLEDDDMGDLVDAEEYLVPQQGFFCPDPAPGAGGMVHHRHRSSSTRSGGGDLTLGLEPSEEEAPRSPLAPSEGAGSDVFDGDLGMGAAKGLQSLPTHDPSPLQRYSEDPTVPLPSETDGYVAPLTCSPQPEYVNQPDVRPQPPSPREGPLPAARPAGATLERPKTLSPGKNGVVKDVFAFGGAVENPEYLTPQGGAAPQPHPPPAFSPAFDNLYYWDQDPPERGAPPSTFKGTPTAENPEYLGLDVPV
T2 sequence (P00533 whole entry): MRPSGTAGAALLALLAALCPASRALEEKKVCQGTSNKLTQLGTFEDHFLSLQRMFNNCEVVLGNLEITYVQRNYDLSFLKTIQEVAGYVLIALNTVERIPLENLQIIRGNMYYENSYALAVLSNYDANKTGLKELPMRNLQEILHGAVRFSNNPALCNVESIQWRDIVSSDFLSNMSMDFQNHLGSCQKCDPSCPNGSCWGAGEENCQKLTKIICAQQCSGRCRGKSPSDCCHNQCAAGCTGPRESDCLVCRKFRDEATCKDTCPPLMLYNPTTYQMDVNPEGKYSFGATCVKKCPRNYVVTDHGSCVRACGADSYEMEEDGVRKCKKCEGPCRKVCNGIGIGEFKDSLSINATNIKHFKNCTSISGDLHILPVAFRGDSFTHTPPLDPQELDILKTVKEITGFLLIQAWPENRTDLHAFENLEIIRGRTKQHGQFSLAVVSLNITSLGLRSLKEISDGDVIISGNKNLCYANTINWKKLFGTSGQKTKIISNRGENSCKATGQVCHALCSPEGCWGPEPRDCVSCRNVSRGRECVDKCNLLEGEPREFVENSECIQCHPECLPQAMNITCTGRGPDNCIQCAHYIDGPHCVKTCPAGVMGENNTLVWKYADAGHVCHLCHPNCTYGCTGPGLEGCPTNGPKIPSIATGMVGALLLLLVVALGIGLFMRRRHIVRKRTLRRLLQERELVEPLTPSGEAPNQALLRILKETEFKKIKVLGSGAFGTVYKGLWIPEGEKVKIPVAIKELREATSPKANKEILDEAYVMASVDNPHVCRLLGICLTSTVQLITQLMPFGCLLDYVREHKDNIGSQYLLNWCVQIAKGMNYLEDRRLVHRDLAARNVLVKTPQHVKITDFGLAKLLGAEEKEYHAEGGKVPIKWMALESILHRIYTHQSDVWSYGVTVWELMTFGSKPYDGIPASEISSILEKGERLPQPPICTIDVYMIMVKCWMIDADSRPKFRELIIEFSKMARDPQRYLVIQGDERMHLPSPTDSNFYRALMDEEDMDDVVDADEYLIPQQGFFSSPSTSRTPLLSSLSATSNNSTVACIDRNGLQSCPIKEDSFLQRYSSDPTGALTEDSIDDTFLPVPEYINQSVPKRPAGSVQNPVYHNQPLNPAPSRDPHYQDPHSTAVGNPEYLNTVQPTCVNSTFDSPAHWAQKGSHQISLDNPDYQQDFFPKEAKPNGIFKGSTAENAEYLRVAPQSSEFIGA

SMILES: C=CC(=O)Nc1ccc2ncnc(Nc3cccc(C)c3)c2c1
T-C [1]: 10.5 days
T/C [2]: 11%
T-C [3]: 11.9 days
T/C [4]: 15%
Weight change [5]: 0 g
T/C [6]: 24%
T-C [7]: 28.2 days
IC50 [8]: 22 nM
Weight change [9]: -0.1 g
T/C [10]: 3%
Weight change [11]: -2.2 g
T-C [12]: 32.3 days
Weight change [13]: -1.3 g

SMILES: C=CC(=O)Nc1ccc2ncnc(Nc3ccc(Oc4ccccc4)cc3)c2c1
IC50 [8]: 8.6 nM

SMILES: C=CC(=O)Nc1cc2c(Nc3cccc(C)c3)ncnc2cn1
IC50 [27]: 8.8 nM

SMILES: C=CC(=O)Nc1cc2c(Nc3cccc(Br)c3)ncnc2cn1
Weight change [28]: -1.3 g
T-C [14]: 24.3 days and 16.5 days
T/C [29]: 26%
Weight change [30]: -2.4 g
T/C [31]: 17%
IC50 [8]: 3.9 nM
T-C [32]: 8.7 days
T/C ([20]; 200 mg/kg): 11% and 20%
Weight change [33]: Weight gain
T-C [34]: 12 days

SMILES: C=CC(=O)Nc1ccc2ncnc(N3CCc4ccc(Br)cc43)c2c1
IC50 [17]: 9.9 nM

SMILES: C=CC(=O)Nc1cc2c(Nc3ccc(F)c(Br)c3)ncnc2cn1
Weight change [35]: Weight gain
T-C [14]: 51.1 days and 18.2 days
IC50 [15]: 0.72 nM
T/C [16]: 13%
IC50 [17]: 2.1 nM
Weight change [19]: -1.8 g
IC50 [8]: 1.1 nM
T/C [20]: 19%

SMILES: C=CC(=O)Nc1ccc2c(Nc3cccc(Br)c3)ncnc2c1
IC50 [15]: 0.45 nM
IC50 [8]: 73 nM

SMILES: C=CC(=O)Nc1ccc2ncnc(Nc3ccc(F)c(Br)c3)c2n1
IC50 [15]: 1.2 nM
IC50 [17]: 18 nM
IC50 [8]: 26 nM

Continued, in another order:

IC50 [8]: 12 nM
SMILES: C=CC(=O)Nc1ccc2ncnc(Nc3ccc(F)c(Cl)c3)c2n1

IC50 [15]: 0.77 nM
IC50 [17]: 3.3 nM
IC50 [8]: 3 nM
SMILES: C=CC(=O)Nc1cc2c(Nc3ccc(F)c(Cl)c3)ncnc2cn1
T-C [14]: 18.3 days and 12.7 days
T/C [16]: 12%
Weight change [18]: -0.3 g
Weight change [19]: -1.8 g
T/C [20]: 27%

IC50 [8]: 5.7 nM
SMILES: C=CC(=O)Nc1ccc2ncnc(Nc3cccc(Br)c3)c2c1
T/C [21]: 2%
Weight change [22]: -1 g
T/C [4]: 15%
Weight change [5]: -1.5 g
T-C [23]: 29 days and 15.7 days
T/C [24]: 2%
Weight change [25]: -1.7 g
T/C [26]: 8%

IC50 [15]: 0.69 nM
IC50 [17]: 2.7 nM
IC50 [8]: 7.3 nM
SMILES: C=CC(=O)Nc1ccc2ncnc(Nc3ccc(F)c(Br)c3)c2c1

IC50 [15]: 0.75 nM
IC50 [17]: 3.1 nM
IC50 [8]: 4.3 nM
SMILES: C=CC(=O)Nc1ccc2ncnc(Nc3ccc(F)c(Cl)c3)c2c1
T-C [36]: 27.4 days
T-C [37]: 20.8 days
Weight change [19]: -0.3 g
T/C [38]: 11%
T/C [20]: 16%
Weight change [39]: 0 g
